Test results taken from ChEMBL document CHEMBL1122506, “Cardiac-slowing amidines containing the 3-thioindone group. Potential antianginal agents” (1983).

How the values were obtained:
Canis familiaris [1] = species: Canis familiaris; test: Cardiac slowing index was measured for potency and efficacy; assay type: functional, Canis lupus familiaris
Outline: (§1)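 Triazine tachycardia in conscious dogs: carotid artery and jugular vein catheterized with heparinized saline; 18 h after surgery, triazine vasodilator U20388 12 mg/kg po; about 1 h later, dog in sling with arterial pressure and ECG monitored. Test agent infused iv at 0.8 (mg/kg)/min to 30 mg/kg total. D50 = dose giving 50% of maximal slowing in that animal; ΔHR50 = heart-rate change at D50; CS index = %ΔHR50/D50.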

Canis familiaris [2] = test: Dose required to achieve 50 % of maximal cardiac slowing in triazine tachycardia test in conscious dog; assay type: functional, Canis lupus familiaris; outline: as §1
Canis familiaris [3] = species: Canis familiaris; test: Percent decrease from initial heart rate (percent delta HR50/HR0 x 100) in dogs; assay type: functional, Canis lupus familiaris; outline: as §1
Canis familiaris [4] = species: Canis familiaris; test: Relative activity (fraction of the most active compound 24) was determined; assay type: functional, Canis lupus familiaris
Canis familiaris [5] = test: Change in heart rate at the above D50 dose in conscious dogs; assay type: functional, Canis lupus familiaris; outline: as §1
Canis familiaris [6] = test: Myocardial depression in anesthetized, ganglion-blocked dog; Moderate activity.
Canis familiaris [7] = test: Evaluated for the myocardial depression rating which is barely observable for the given compound in anesthetized, ganglion-blocked dog
Canis familiaris [8] = test: Evaluated for the myocardial depression rating which is none for the given compound in anesthetized, ganglion-blocked dog
Canis familiaris [9] = test: Evaluated for the heart rate at dose 1.0 mg/kg in 4 animals by aminophylline-induced sinus tachycardia test; assay type: functional, Canis lupus familiaris
Canis familiaris [10] = test: Evaluated for the heart rate at dose 0.5 mg/kg in 4 animals by poldine tachycardia test; assay type: functional, Canis lupus familiaris
Outline: (§2)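 Poldine tachycardia: dogs prepared surgically as in the triazine method; poldine methyl sulfate 0.5 mg/kg iv, then 30 min later test agent in increasing doses (0.5/1.0/2.5 mg/kg) at 30-min intervals; read-out is the maximum percent decrease in heart rate at each dose.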

Canis familiaris [11] = test: Evaluated for the heart rate at dose 1.0 mg/kg in 4 animals by glucagon-induced tachycardia test; assay type: functional, Canis lupus familiaris
Canis familiaris [12] = test: Myocardial depression rating in anesthetized, ganglion-blocked dog; Weak activity.
Canis familiaris [13] = test: Evaluated for the heart rate at dose 2.5 mg/kg in 4 animals by aminophylline-induced sinus tachycardia test; assay type: functional, Canis lupus familiaris
Canis familiaris [14] = test: Evaluated for the heart rate at dose 1.0 mg/kg in 4 animals by poldine tachycardia test; assay type: functional, Canis lupus familiaris; outline: as §2
Canis familiaris [15] = test: Evaluated for the heart rate at dose 2.5 mg/kg in 4 animals by poldine tachycardia test; assay type: functional, Canis lupus familiaris; outline: as §2
Canis familiaris [16] = test: Evaluated for the heart rate at dose 5.0 mg/kg in 4 animals by aminophylline-induced sinus tachycardia test; assay type: functional, Canis lupus familiaris
Canis familiaris [17] = test: Evaluated for the heart rate at dose 2.5 mg/kg in 4 animals by glucagon-induced tachycardia test; assay type: functional, Canis lupus familiaris
Canis familiaris [18] = test: Evaluated for the heart rate at dose 5.0 mg/kg in 4 animals by glucagon-induced tachycardia test; assay type: functional, Canis lupus familiaris
Canis familiaris [19] = test: Evaluated for the heart rate at dose 1.0 mg/kg in 6 animals by aminophylline-induced sinus tachycardia test; assay type: functional, Canis lupus familiaris
Canis familiaris [20] = test: Evaluated for the heart rate at dose 2.5 mg/kg in 6 animals by aminophylline-induced sinus tachycardia test; assay type: functional, Canis lupus familiaris
Canis familiaris [21] = test: Evaluated for the heart rate at dose 5.0 mg/kg in 6 animals by aminophylline-induced sinus tachycardia test; assay type: functional, Canis lupus familiaris

SMILES | CS index (Canis familiaris [1]) | D50 (Canis familiaris [2]) [mg/kg] | Delta HR50 (Canis familiaris [3]) [%] | Relative activity (Canis familiaris [4]) | Delta HR50 (Canis familiaris [5]) [beats min-1] | MD (Canis familiaris [6]) | other results
COCCn1cc(SCC/N=C2\CCCN2C)c2ccccc21 | 11.7 | 1.5 | 17.6 | 0.37 | -33 | 2.5 | 
CCn1cc(SCCCC/N=C2\CCCN2C)c2ccccc21 | 22.8 | 0.7 | 16 | 0.71 | -33 | 3.5 | 
CCCn1cc(SCC/N=C2\CCCN2C)c2ccccc21 | 16.1 | 1.7 | 27.4 | 0.5 | -60 |  | MD (Canis familiaris [7]): 1
CCn1cc(CC/N=C2/CCCN2C)c2ccccc21 | 25.2 | 0.8 | 20.2 | 0.79 | -48 |  | MD (Canis familiaris [8]): 0
Cc1[nH]c2ccccc2c1SCC/N=C1\CCCCN1C | 7.1 | 2 | 14.3 | 0.22 | -24 | 3 | 
CC(C)n1cc(SCC/N=C2\CCCN2C)c2ccccc21 | 19.1 | 1 | 19.1 | 0.6 | -31 |  | Max decrease in heart rate (Canis familiaris [9]): 16%; Max decrease in heart rate (Canis familiaris [10]): 15%; Max decrease in heart rate (Canis familiaris [11]): 23%; MD (Canis familiaris [12]): 2; Max decrease in heart rate (Canis familiaris [13]): 33%; Max decrease in heart rate (Canis familiaris [14]): 38%; Max decrease in heart rate (Canis familiaris [15]): 55%; Max decrease in heart rate (Canis familiaris [16]): 47%; Max decrease in heart rate (Canis familiaris [17]): 39%
CN1CCN=C1NCCCCSc1c[nH]c2ccccc12 | 0.8 | 12.6 | 10.5 | 0.03 | -27 |  | MD (Canis familiaris [8]): 0
Cc1c(SCC/N=C2\CCCN2C)c2ccccc2n1C | 13.9 | 0.9 | 12.5 | 0.43 | -21 | 3.5 | 
CN1CCCC1=NCCCCc1c[nH]c2ccccc12 | 3.1 | 6.1 | 19 | 0.11 | -50 |  | MD (Canis familiaris [8]): 0
CN1CCC/C1=N\CCSc1c[nH]c2ccccc12 | 8.2 | 2.5 | 20.4 | 0.26 | -40 | 3 | Max decrease in heart rate (Canis familiaris [9]): 10%; Max decrease in heart rate (Canis familiaris [10]): 9%; Max decrease in heart rate (Canis familiaris [11]): 6%; Max decrease in heart rate (Canis familiaris [13]): 22%; Max decrease in heart rate (Canis familiaris [14]): 22%; Max decrease in heart rate (Canis familiaris [15]): 33%; Max decrease in heart rate (Canis familiaris [16]): 39%; Max decrease in heart rate (Canis familiaris [18]): 28%; Max decrease in heart rate (Canis familiaris [17]): 20%
CN1CCC/C1=N\CCC1CNc2ccccc21 (stereo not drawn) | 3.5 | 3.5 | 12.2 | 0.13 | -27 |  | MD (Canis familiaris [7]): 1
CN1CCC/C1=N\CCSc1cn(C)c2ccccc12 | 16.8 | 1.2 | 20.2 | 0.52 | -30 |  | Max decrease in heart rate (Canis familiaris [19]): 22%; Max decrease in heart rate (Canis familiaris [10]): 24%; Max decrease in heart rate (Canis familiaris [11]): 13%; MD (Canis familiaris [12]): 2; Max decrease in heart rate (Canis familiaris [14]): 33%; Max decrease in heart rate (Canis familiaris [15]): 47%; Max decrease in heart rate (Canis familiaris [18]): 53%; Max decrease in heart rate (Canis familiaris [20]): 32%; Max decrease in heart rate (Canis familiaris [21]): 39%; Max decrease in heart rate (Canis familiaris [17]): 34%
